The values that follow come from PubChem BioAssay.

Assay [1] in a line: S. cerevisiae growth inhibition in permissive medium (OD615), pilot counter-assay for S. cerevisiae lifespan shortening project, permissive growth control (AID 705). The following applies: OD615, 24 h, at 10 µM, active compounds read high. The essentials: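 System: engineered DeaD yeast; Medium: permissive raffinose/galactose medium; Compound dosing: 10 µM single dose, 0.25% DMSO; Incubation: 4 h cell pre-growth, 24 h exposure at 30 °C; Technique: OD at 615 nm; Evaluation: growth inhibition from lowered OD615 after 24 h.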

Assay [2] in a line: S. cerevisiae growth inhibition in restrictive medium, OD615, pilot screen, restrictive growth control, yeast lifespan reduction project (AID 706;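 active = growth inhibition above a set limit, 3 SD over mean compound inhibition, in both replicates, cut at about 43% in these data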;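 note: modified DeaD lifespan yeast strain shifted to restrictive glucose medium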). The following applies: OD615, 48 h, at 10 µM, active compounds read high. The essentials: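 Material: modified S. cerevisiae; buffer or medium: CSMM-D glucose medium; doses: one concentration, 10 µM final, 0.25% DMSO; incubation: 48 h compound exposure at 30 °C; detection: optical density at 615 nm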

The nature of assay [3]: doxorubicin toxicity protection in MRP-1 cells – H69AR cells, CellTiter-Glo, duplicate, MRP-1 activator project, pilot screen (AID 807;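 active = viability increase at or above a cutoff of the median across tested compounds plus 3 SD, cut at about 8.5% in these data, passing the limit was not always enough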;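 note: compound pretreatment 18-22 h then 72 h combined with doxorubicin; 0% = doxorubicin alone and 100% = vehicle without doxorubicin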). Particulars: H69AR viability with doxorubicin, CellTiter-Glo luminescence; at 10 µM; active compounds read high.
Assay [4] in a line: viability of HCT116 without oncogenic beta-catenin – human colon tumor cells, pilot screen (AID 823;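 active = cell viability at or below a set limit in both duplicate runs, the limit being the all-compound median minus 4 SD, cut at about 23% in these data, passing the limit was not always enough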;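 note: 0% = wells killed by 20 µM Hyamine and 100% = untreated DMSO cell wells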). Particulars: HCT116 beta-catenin knockout viability, CellTiter-Glo, 60 h; at 10 µM; active compounds read low.
The nature of assay [5]: viability of PTEN-null HCT116 cells – cell-based, HCT116 clonal line, CellTiter-Glo, pilot screen (AID 824;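 active = viability at or below 27.92% in each of two runs, the all-compound median minus 4 SD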;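 note: 0% = 20 µM Hyamine control and 100% = vehicle cell control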). The following applies: HCT116 PTEN-deleted viability, 60 h, at 10 µM, active compounds read low.
Assay [6] is described as follows: RAM pathway blockade in budding yeast – dse1pr::URA3 reporter, 5-FOA selection, pilot screen (AID 869;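 active = inhibition over a set limit, the all-compound mean plus 3 SD, in both replicate runs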;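 note: 0% = DMSO wells with no growth and 100% = 10 µM 1-NA-PP1 with full growth; RAM network block rescues cells from 5-FOA so hits raise OD615 growth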). The following applies: S. cerevisiae dse1pr::URA3 5-FOA growth, OD615, 2 d; at 10 µM; active compounds read high; strain carries analog-sensitive mutant Cbk1 kinase.
Assay [7] in a line: RAM signaling pathway blockade in yeast – S. cerevisiae, Pdr1DBD-CYC8 efflux-inhibited sensitized strain, primary screen (AID 1298;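 active = RAM network inhibition above 8.4% in each of two replicates, 3 SD over the compound average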;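 note: 0% = DMSO untreated cells without growth and 100% = 10 µM 1-NA-PP1 full growth; higher means more yeast growth rescued from 5-FOA killing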). The following applies: S. cerevisiae cbk1-as DSE1-URA3 strain, 5-FOA growth OD615, 2 d; at 50 µM; active compounds read high.

Each structure is given as a SMILES string. A number with no mark means an inactive call. Records with an inconclusive call do not appear. Activity calls are given as the source filed them.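 Rule for the calls, unless noted: active = growth inhibition above 25% in both replicates, a cutoff set 3 SD above the mean; inconclusive = above 25% in only one replicate; inactive = the rest.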

Turning to `CCOC(=O)c1cnc2c(Cl)cc(Cl)cc2c1NCCOCCO`, the values for the growth inhibition in assay [1] and in assay [2] were 1.23% and -11.6%, respectively. Besides, the viability increase in assay [3] is -5.62%. The viability in assay [4] is 81.8%; in assay [5], 74.4%. Further, in assay [6], the inhibition was -0.09%. In addition, in assay [7], the RAM network inhibition is 2.56%.

For `CC1CCCN(C(=O)C(Cc2ccccc2)n2cccc2)C1` (stereo unspecified), the growth inhibition in assay [1] is -11.8%; in assay [2] it was -13%. For the same compound, the viability increase in assay [3] was -3.01%. Also, the viability in assay [4] was 87.3%; in assay [5], 88.4%. Besides, in assay [6], the inhibition is 2%. In addition, in assay [7], the RAM network inhibition is 0.97%.

As for `COc1ccc(OCCNS(=O)(=O)c2ccccc2)cc1`, the growth inhibition in assay [1] was -18.1%; in assay [2] it was -18.5%. The viability increase in assay [3] was 0.87%. Also, the viability is 94.5% in assay [4] and 97.2% in assay [5]. Further, the inhibition in assay [6] was 0.965%. Moreover, the RAM network inhibition in assay [7] was 1.42%.

Turning to `CSc1nnc(NC(=O)c2cc3ccccc3oc2=O)s1`, the growth inhibition is -6.82% in assay [1] and -6.74% in assay [2]. In addition, the viability increase in assay [3] is -2.29%. Further, the viability in assay [4] is 93.8%; in assay [5], 95.5%. Moreover, the inhibition in assay [6] was 1.24%. Also, in assay [7], the RAM network inhibition was 4.01%.

For the compound `COc1ccc(NC(=O)C(c2ccc(C)cc2)N(C)C(=O)c2cnccn2)cc1` (stereo unspecified), the growth inhibition in assay [1] was 1.81%; in assay [2], 1.4%. The viability increase in assay [3] is -1.03%. The viability in assay [4] was 89.6%; in assay [5] it was 95.6%. Also, the inhibition in assay [6] was -0.145%. The RAM network inhibition in assay [7] was 0.06%.

As for `O=C(CSc1nnnn1-c1ccccc1)CSc1nnnn1-c1ccccc1`, the growth inhibition in assay [1] was -7.66%; in assay [2], 1.63%. Besides, the viability increase in assay [3] was -5.63%. Besides, the viability in assay [4] is 92.6%; in assay [5], 90.1%. Also, the inhibition in assay [6] is 2.98%. The RAM network inhibition in assay [7] was 7.19%.

For the compound `COc1ccccc1NC1C=CS(=O)(=O)C1` (stereo unspecified), the values for the growth inhibition in assay [1] and in assay [2] were -1.03% and 0.12%, respectively. In assay [3], the viability increase was -2.42%. Further, the viability is 99.5% in assay [4] and 94.4% in assay [5]. Besides, the inhibition in assay [6] is 0.335%. In addition, the RAM network inhibition in assay [7] was 4.65%.

For `O=C(c1ccccc1)n1nc(-c2ccccc2)nc1NCc1ccco1`, the growth inhibition in assay [1] was -15.5%; in assay [2], -17%. The viability increase in assay [3] is 0.43%. In addition, the results for the viability in assay [4] and in assay [5] were 96.7% and 98.1%, respectively. Further, in assay [6], the inhibition was 2.25%. Further, the RAM network inhibition in assay [7] is 6.58%.

For the compound `CCOC(=O)c1sc(/N=C/N(C)C)c(C(=O)OCC)c1C`, the growth inhibition in assay [1] was -5.24%; in assay [2], 0.92%. Besides, the viability increase in assay [3] was -3.82%. In addition, the viability was 95.3% in assay [4] and 90.4% in assay [5]. Besides, the inhibition in assay [6] is 1.98%. Moreover, in assay [7], the RAM network inhibition was 7.56%.

Turning to `COc1ccccc1CNC(=O)c1cnc2sccn2c1=O`, the growth inhibition in assay [1] was -5.31%; in assay [2] it was -12.4%. Moreover, the viability increase in assay [3] was -2.45%. Further, the figures for the viability in assay [4] and in assay [5] were 107% and 90.3%, respectively. In assay [6], the inhibition is 2.37%. The RAM network inhibition in assay [7] was 2.72%.

For `CC(OC(=O)c1cc[n+]([O-])cc1)C(=O)Nc1ccc(Cl)cn1` (stereo unspecified), the growth inhibition in assay [1] is 0.77%; in assay [2] it was 0.53%. In addition, the viability increase in assay [3] was -1.44%. The viability in assay [4] was 102%; in assay [5], 98.3%. Further, the inhibition in assay [6] was 1.23%. The RAM network inhibition in assay [7] is 1.61%.

Take `COc1ccc(S(=O)(=O)N2CCC(C(=O)N3CCOCC3)CC2)cc1OC`: the growth inhibition in assay [1] was -15.4%; in assay [2], -6.63%. For the same compound, the viability increase in assay [3] is -0.87%. In addition, the viability in assay [4] was 91.5%; in assay [5] it was 94.8%. For the same compound, the inhibition in assay [6] is 0.825%. In assay [7], the RAM network inhibition is 2.43%.

Consider `CCn1c(=O)cc(OCC(=O)N2CCc3ccccc32)c2ccccc21`, for which the growth inhibition was -19% in assay [1] and -15.4% in assay [2]. Moreover, the viability increase in assay [3] is -3.92%. The viability in assay [4] is 96.1%; in assay [5], 89.9%. In addition, the inhibition in assay [6] is 2.09%. The RAM network inhibition in assay [7] is 3.25%.

On to `CCOC(=O)N1CCC(N2CC34C=CC(O3)C(C(=O)Nc3ccc(C)cc3)C4C2=O)CC1` (stereo unspecified), for which the growth inhibition in assay [1] is -0.385%; in assay [2], -0.16%. In addition, in assay [3], the viability increase is 1.43%. Besides, the viability is 100% in assay [4] and 102% in assay [5]. Also, the inhibition in assay [6] is 1.33%. In addition, the RAM network inhibition in assay [7] is 2.54%.

Regarding `Cc1noc(C)c1S(=O)(=O)NC1CCN(Cc2ccccc2)CC1`, the growth inhibition in assay [1] is -12.1%; in assay [2] it was -2.23%. For the same compound, the viability increase in assay [3] is -0.68%. Besides, the viability in assay [4] is 95.8%; in assay [5], 94.1%. Also, in assay [6], the inhibition was 3.14%. Besides, the RAM network inhibition in assay [7] was 4.49%.

Take `O=C(Nc1nc2ccc(Cl)cc2s1)c1ccc(Br)o1`: the growth inhibition in assay [1] is -6.29%; in assay [2], -6.11%. Further, the viability increase in assay [3] is -2.25%. Further, the figures for the viability in assay [4] and in assay [5] were 82.3% and 82.7%, respectively. For the same compound, in assay [6], the inhibition is 2.08%. Further, the RAM network inhibition in assay [7] is 5.17%.

As for `CCN(CC)CCNC(=O)c1cc2c(-c3ccc(Cl)cc3)nn(C)c2s1`, the growth inhibition in assay [1] is -4.4%; in assay [2], 2.85%. Moreover, the viability increase in assay [3] is -8.35%. For the same compound, the viability in assay [4] was 2.18% (active); in assay [5] it was 1.95% (active). Further, the inhibition in assay [6] is 0.905%. The RAM network inhibition in assay [7] was 4.19%.

As to `O=C(Nc1nc2c(s1)COc1ccccc1-2)c1cccs1`, the growth inhibition in assay [1] was 0.91%; in assay [2], -0.5%. Also, the viability increase in assay [3] was -4.13%. Further, the viability is 72.2% in assay [4] and 71% in assay [5]. For the same compound, the inhibition in assay [6] was 1.43%. Further, the RAM network inhibition in assay [7] is 3.54%.
